In brackets after ≈: the same amount, converted by molar mass. Activity calls are given as the source filed them. The rule behind the calls is not given here.
Columns and labels:
Staphylococcus aureus [1] = test: Induction of membrane permeabilization in clinical isolates of Staphylococcus aureus DM4001 assessed as ATP leakage at 50 uM incubated for 10 mins by firefly luciferase based luminometry analysis; assay type: functional
Method in brief: (§1)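 Exponential-phase cells washed twice in 20 mM PBS pH 7 and set to OD620 0.3. Exposed 10 min at 37 °C, then spun at 4000 rpm for 5 min. Supernatant mixed with luciferase reagent (1 mM DTT, 0.5 mM D-luciferin, 1.25 µg/mL firefly luciferase). Luminescence read over 30 cycles.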

[2] = Hemolytic activity against New Zealand white rabbit RBC after 1 hr by microplate reader analysis; assay type: ADME, cell-based, Oryctolagus cuniculus, Erythrocyte; conditions: rabbit red blood cells
Method in brief: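 Rabbit RBCs spun from serum at 3,000 rpm for 10 min and washed twice in PBS. Mixed with compound in DMF at 4% v/v RBCs, 1 h at 37 °C. After centrifugation, hemoglobin in the supernatant read at 576 nm. 2% Triton X-100 was the positive control and 1% DMF the negative control.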

Bacillus cereus = test: Antibacterial activity against clinical isolates of Bacillus cereus ATCC 11778 after 24 hrs by […]; assay type: functional; conditions: ATCC 11778, 24 h
Staphylococcus aureus [3] = test: Induction of membrane permeabilization in clinical isolates of Staphylococcus aureus DM4001 at 50 uM by SYTOX green uptake assay; assay type: functional
Method in brief: (§2)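 Exponential-phase cells washed twice in 20 mM PBS pH 7 and adjusted to OD620 0.09. Given 3 µM SYTOX Green and kept in the dark until fluorescence was stable, then compound added. Fluorescence followed in a stirred cuvette at ex 504/em 523 nm. Melittin 10 µg/mL was the positive control. Run at least twice; one run reported.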

Staphylococcus aureus [4] = test: Antibacterial activity against clinical isolates of methicillin-resistant Staphylococcus aureus DM21455 after 24 hrs by […]; assay type: functional; conditions: DM21455, 24 h
Staphylococcus aureus [5] = test: Antibacterial activity against clinical isolates of methicillin-resistant Staphylococcus aureus DM9808R after 24 hrs by […]; assay type: functional
Staphylococcus aureus [6] = test: Antibacterial activity against clinical isolates of Staphylococcus aureus DM4001R after 24 hrs by […]; assay type: functional
Staphylococcus aureus [7] = test: Induction of membrane disruption in clinical isolates of Staphylococcus aureus DM4001 assessed as membrane integrity incubated for 10 mins by live/dead baclight bacterial viability assay relative to control; assay type: functional; design: concentration or dose not given beside the values
Method in brief: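 Exponential-phase cells washed in 0.9% saline, OD670 0.3, exposed to compound 10 min at room temperature. Pelleted, resuspended, then stained with SYTO 9 (10 µM) plus propidium iodide (60 µM) 15 min dark. Excitation 485 nm, emission 500–700 nm; green/red ratio converted to % damage using standards of 0–100% isopropanol-killed cells.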

Staphylococcus aureus [8] = test: Induction of membrane permeabilization in clinical isolates of Staphylococcus aureus DM4001 at 10 uM measured for 200 sec by SYTOX green influx assay; assay type: functional, organism-based; method in brief: as §2
[9] = Membrane permeabilization activity assessed as release of calcein from DOPE/DOPG large unilamellar vesicles at 0.125 to 0.5 compound:lipid ratio incubated for 30 mins by fluorescence assay; assay type: ADME; conditions: 0.5 h
Method in brief: (§3)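 Freeze-thawed, extruded, then gel-filtered. Final lipid 50 µM with compound added from DMF (<0.2%). Fluorescence at ex 490/em 520 nm over 30 min; 0.1% Triton X-100 defined 100% lysis.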

Staphylococcus aureus [10] = test: Bactericidal activity against clinical isolates of methicillin resistant Staphylococcus aureus DM21455 assessed as log reduction in viability measured up to 300 mins by time kill kinetic study; assay type: functional, organism-based
Method in brief: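 Colonies from 18–22 h TSA plates suspended in 0.31 mM phosphate buffer pH 7.2 at 10^5–10^6 CFU/mL. Treated at 1×, 2× and 4× MIC at 35 °C, sampled at 10 min, 30 min, 1 h, 2 h and 5 h. Ten-fold dilutions spread on MHA, 35 °C for 48–72 h, colonies counted. Detection limit 100 CFU/mL; bactericidal means 3-log drop versus untreated.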

Staphylococcus aureus [11] = test: Induction of membrane permeabilization in clinical isolates of Staphylococcus aureus DM4001 by SYTOX green uptake assay; assay type: functional; method in brief: as §2
[12] = Selectivity index, ratio of HC50 for hemolytic activity against New Zealand white rabbit RBC to MIC for clinical isolates of Staphylococcus aureus DM4001
[13] = Membrane permeabilization activity assessed as release of calcein from DOPC liposomes at 16 to 64 lipid:compound ratio incubated for 30 mins by fluorescence assay; assay type: ADME; conditions: 0.5 h
Staphylococcus aureus [14] = test: Induction of membrane permeabilization in clinical isolates of Staphylococcus aureus DM4001 at MIC by SYTOX green uptake assay; assay type: functional; method in brief: as §2
Staphylococcus aureus [15] = test: Induction of membrane permeabilization in clinical isolates of Staphylococcus aureus DM4001 assessed as ATP leakage at MIC incubated for 10 mins by firefly luciferase based luminometry analysis; assay type: functional; method in brief: as §1
[16] = Membrane permeabilization activity assessed as release of calcein from DOPC liposomes at lipid:compound ratio of => 16 incubated for 30 mins by fluorescence assay; assay type: ADME; conditions: 0.5 h; method in brief: as §3
[17] = Membrane permeabilization activity assessed as release of calcein from DOPE/DOPG liposomes at lipid:compound ratio of 8 incubated for 30 mins by fluorescence assay; assay type: ADME; conditions: 0.5 h; method in brief: as §3
[18] = Membrane permeabilization activity assessed as release of calcein from DOPC liposomes at lipid:compound ratio of 4 incubated for 30 mins by fluorescence assay; assay type: ADME; conditions: 0.5 h; method in brief: as §3
[19] = Membrane permeabilization activity assessed as release of calcein from DOPE/DOPG liposomes at lipid:compound ratio of 4 incubated for 30 mins by fluorescence assay; assay type: ADME; conditions: 0.5 h; method in brief: as §3
[20] = Membrane permeabilization activity assessed as release of calcein from DOPC liposomes at lipid:compound ratio of 8 incubated for 30 mins by fluorescence assay; assay type: ADME; conditions: 0.5 h; method in brief: as §3
[21] = Membrane permeabilization activity assessed as release of calcein from DOPE/DOPG liposomes at lipid:compound ratio of => 16 incubated for 30 mins by fluorescence assay; assay type: ADME; conditions: 0.5 h; method in brief: as §3

Structure (SMILES) | HC50 at 1 h [2] | MIC (Bacillus cereus) | MIC (Staphylococcus aureus [4]) | MIC (Staphylococcus aureus [5]) | MIC (Staphylococcus aureus [6]) | Activity (Staphylococcus aureus [7]) | Activity (Staphylococcus aureus [8]) | Selectivity ratio [12] | further results
COc1c(OCCCCN(C)Cc2ccccc2)cc2oc3cc(OCCCCN(C)Cc4ccccc4)c(CC=C(C)C)c(O)c3c(=O)c2c1CC=C(C)C | > 200 µg/mL | > 50 µg/mL | > 50 µg/mL | > 50 µg/mL | > 50 µg/mL | – | – | – | Activity (Staphylococcus aureus [1]): 574 nM; Activity (Staphylococcus aureus [3]): 1778 cps
CCN(CC)CCCCCCCCCCCCOc1cc2oc3cc(OCCCCCCCCCCCCN(CC)CC)c(OC)c(CC=C(C)C)c3c(=O)c2c(O)c1CC=C(C)C | > 200 µg/mL | > 50 µg/mL | > 50 µg/mL | > 50 µg/mL | > 50 µg/mL | 99.9% | inactive | – | Activity [9]: 60%
CN[C@@H](CC(C)C)C(=O)N[C@H]1C(=O)N[C@@H](CC(N)=O)C(=O)N[C@H]2C(=O)N[C@H]3C(=O)N[C@H](C(=O)N[C@@H](C(=O)O)c4cc(O)cc(O)c4-c4cc3ccc4O)[C@H](O)c3ccc(c(Cl)c3)Oc3cc2cc(c3O[C@H]2O[C@@H](CO)[C@H](O)[C@@H](O)[C@@H]2O[C@@H]2C[C@@](C)(N)[C@@H](O)[C@@H](C)O2)Oc2ccc(cc2Cl)[C@H]1O | – | – | – | – | – | – | – | – | Activity (Staphylococcus aureus [10]): inactive
CCN(CC)CCCCOc1cc2oc3cc(OCCCCN(CC)CC)c(OC)c(CC=C(C)C)c3c(=O)c2c(OCCCCN(CC)CC)c1CC=C(C)C | > 200 µg/mL | 50 µg/mL (≈ 63.1 µM) | 25 µg/mL (≈ 31.6 µM) | 50 µg/mL (≈ 63.1 µM) | 12.5 µg/mL (≈ 15.8 µM) | – | – | – | Activity (Staphylococcus aureus [11]): 4305.1 cps
CCN(CC)CCCCCCCCOc1cc2oc3cc(OCCCCCCCCN(CC)CC)c(OC)c(CC=C(C)C)c3c(=O)c2c(O)c1CC=C(C)C | 53.1 µg/mL | > 50 µg/mL | > 50 µg/mL | > 50 µg/mL | > 50 µg/mL | 95.5% | Active | – | Activity [9]: > 70%
CCCCN(CCCC)CCCCOc1cc2oc3cc(OCCCCN(CCCC)CCCC)c(OC)c(CC=C(C)C)c3c(=O)c2c(O)c1CC=C(C)C | > 200 µg/mL | > 50 µg/mL | > 50 µg/mL | > 50 µg/mL | > 50 µg/mL | – | – | – | Activity (Staphylococcus aureus [1]): 763 nM; Activity (Staphylococcus aureus [3]): 1768 cps
CCN(CC)CCCCCOc1cc2oc3cc(OCCCCCN(CC)CC)c(OC)c(CC=C(C)C)c3c(=O)c2c(O)c1CC=C(C)C | – | 6.25 µg/mL (≈ 9.02 µM) | 0.78 µg/mL (≈ 1.13 µM) | 1.56 µg/mL (≈ 2.25 µM) | 1.56 µg/mL (≈ 2.25 µM) | 43% | Active | 9 | –
COc1c(OCCCCN(C)C)cc2oc3cc(OCCCCN(C)C)c(CC=C(C)C)c(O)c3c(=O)c2c1CC=C(C)C | 32.1 µg/mL | 6.25 µg/mL (≈ 10.3 µM) | 3.12 µg/mL (≈ 5.13 µM) | 3.12 µg/mL (≈ 5.13 µM) | 3.12 µg/mL (≈ 5.13 µM) | – | – | 10.3 | Activity [13]: Active; Activity (Staphylococcus aureus [14]): 23925 cps; Activity (Staphylococcus aureus [15]): 3.769 µM
CCCCN(CC)CCCCOc1cc2oc3cc(OCCCCN(CC)CCCC)c(OC)c(CC=C(C)C)c3c(=O)c2c(O)c1CC=C(C)C | > 200 µg/mL | 25 µg/mL (≈ 34.7 µM) | 25 µg/mL (≈ 34.7 µM) | 6.25 µg/mL (≈ 8.67 µM) | 12.5 µg/mL (≈ 17.3 µM) | – | – | > 16 | Activity (Staphylococcus aureus [14]): 64790 cps; Activity (Staphylococcus aureus [15]): 12.48 µM
O=c1c2ccc(O)cc2oc2cc(O)cc(O)c12 | > 200 µg/mL | > 50 µg/mL | > 50 µg/mL | > 50 µg/mL | > 50 µg/mL | – | – | – | Activity [16]: Not Active; Activity [17]: Not Active; Activity [18]: Not Active; Activity [19]: Not Active; Activity [20]: Not Active; Activity [21]: Not Active

Reference: ChEMBL document CHEMBL3751813, “Nonpeptidic Amphiphilic Xanthone Derivatives: Structure-Activity Relationship and Membrane-Targeting Properties” (J Med Chem, 2016)
